Results as given in publication PMC3914721 (Biochemistry, 2013).
Where “and” joins values, the source holds several entries; their conditions need not be identical. Identical values can stand only once. Like-named read-outs stand apart in the source and are kept apart here.

Tests used:
[1] = test system: pre-constricted aortic rings; settings: read-out: EC50 to stimulate sGC in pre-constricted aortic rings; cited from earlier work
Ms sGC-NT = Ms sGC-NT (Manduca sexta, UniProt O77106); test: Stimulator binding to Ms sGC-NT constructs, summary over constructs and methods; settings: for Effect of α1 H-NOX removal on stimulator binding (Ms sGC-NT21 vs Ms sGC-NT13): unliganded proteins
Ms sGC-NT21-CO = Ms sGC-NT21-CO (Manduca sexta, UniProt O77106); test: Soret band shift titration of CO-saturated protein; format: binding
Ms sGC-NT13-CO = Ms sGC-NT13-CO (Manduca sexta, UniProt O77106); test: Soret band shift titration of CO-saturated protein; format: binding
Ms sGC-NT21 [2] = molecular target: T1, Ms sGC-NT21 (Manduca sexta, UniProt O77106); format: binding; settings: for Kint (CO) cooperativity factor: from global fitting
Ms sGC-NT21 [3] = molecular target: T1, Ms sGC-NT21; test: CO titration monitoring the CO-bound Soret band; format: binding; settings: for Kd^CO/Kd^CO′ cooperativity factor: ratio of CO dissociation constants without and with compound
How it was run: (§1)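 CO titrations were run at room temperature in 50 mM potassium phosphate pH 7.4, 100 mM KCl, 5% glycerol, at several YC-1 concentrations (0–50 μM). NT21 used a 10 cm cuvette with 0.1 μM protein; NT13 used a 1 cm cuvette with 1 μM protein. A four-state cooperative model was globally fit to normalized absorbance changes at 423 and 433 nm, giving Ka^CO, Ka^YC-1 and Kint. Kd^CO′ is the inverse of Ka^CO·Kint.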

Ms sGC-NT13 [4] = molecular target: T2, Ms sGC-NT13 (Manduca sexta, UniProt O77106); format: binding
Ms sGC-NT13 [5] = molecular target: T2, Ms sGC-NT13; test: CO titration monitoring the CO-bound Soret band; format: binding; settings: for Kd^CO/Kd^CO′ cooperativity factor: ratio of CO dissociation constants without and with compound
How it was run: as §1

Ms sGC-NT2 = settings: read-out: Kd^CO, no stimulator, cited from earlier work
[6] = molecular target: heterodimeric sGC proteins; test: CO binding to heterodimeric sGC proteins, summary over constructs; parameters: species or system Manduca sexta; settings: read-out: Kd^CO, range over heterodimeric proteins; absence of YC-1
How it was run: (§2)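 CO from a saturated solution was added by gas-tight syringe to protein in septum-capped 1 or 10 cm cuvettes. The appearance of the CO-bound Soret absorption band was followed, and data were fit to a single-site saturation ligand-binding model.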

Hs sGC (full length) = settings: read-out: Kd^CO; no stimulator; ref 77; cited from earlier work
Bt sGC (full length) [7] = settings: read-out: Kd^CO, no stimulator, cited from earlier work
Bt sGC β1(1–197) = molecular target: T3, Bt sGC β1(1–197) (Bos taurus, UniProt P16068); test: CO titration monitoring the CO-bound Soret band; format: binding, Bos taurus (bovine)
T3 sequence (P16068 1-197): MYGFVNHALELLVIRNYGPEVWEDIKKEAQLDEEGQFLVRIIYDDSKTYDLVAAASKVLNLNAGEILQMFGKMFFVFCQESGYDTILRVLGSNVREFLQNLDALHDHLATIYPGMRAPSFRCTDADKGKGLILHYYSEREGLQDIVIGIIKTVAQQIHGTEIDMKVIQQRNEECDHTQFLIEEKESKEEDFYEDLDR
How it was run: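 Bovine β1 H-NOX construct was expressed in E. coli BL21(DE3)pRIPL with δ-aminolevulinic acid and ferric citrate. It was purified by Q-FF, S75 and second Q-FF chromatography and prepared in Ar-purged buffer with excess dithionite. CO from a saturated solution was titrated by gas-tight syringe into the septum-capped cuvette while the CO-bound Soret band was followed. Data were fit to a single-site saturation model.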

Ms sGC-NT19 = settings: read-out: Kd^CO; no stimulator; ref 43; cited from earlier work
Bt sGC β1(1–359) = molecular target: T4, Bt sGC β1(1–359) (Bos taurus, UniProt P16068); test: CO titration monitoring the CO-bound Soret band; format: binding, Bos taurus (bovine); settings: read-out: Kd^CO; no stimulator; 1 μM protein
T4 sequence (P16068 1-359): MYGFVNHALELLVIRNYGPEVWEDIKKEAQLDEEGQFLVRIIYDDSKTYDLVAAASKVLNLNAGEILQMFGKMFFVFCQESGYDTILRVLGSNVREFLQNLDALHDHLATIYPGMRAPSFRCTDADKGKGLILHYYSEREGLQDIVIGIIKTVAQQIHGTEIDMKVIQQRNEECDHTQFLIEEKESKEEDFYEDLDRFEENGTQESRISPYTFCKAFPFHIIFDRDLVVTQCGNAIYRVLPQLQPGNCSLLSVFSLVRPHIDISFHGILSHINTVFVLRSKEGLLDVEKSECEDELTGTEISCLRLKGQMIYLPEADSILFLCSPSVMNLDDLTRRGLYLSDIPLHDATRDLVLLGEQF
How it was run: as §2

Ms sGC β1(1–380) = molecular target: T5, Ms sGC β1(1–380) (Manduca sexta, UniProt O77106); test: CO titration monitoring the CO-bound Soret band; format: binding; settings: for Kd: read-out: Kd^CO
T5 sequence (O77106 1-380): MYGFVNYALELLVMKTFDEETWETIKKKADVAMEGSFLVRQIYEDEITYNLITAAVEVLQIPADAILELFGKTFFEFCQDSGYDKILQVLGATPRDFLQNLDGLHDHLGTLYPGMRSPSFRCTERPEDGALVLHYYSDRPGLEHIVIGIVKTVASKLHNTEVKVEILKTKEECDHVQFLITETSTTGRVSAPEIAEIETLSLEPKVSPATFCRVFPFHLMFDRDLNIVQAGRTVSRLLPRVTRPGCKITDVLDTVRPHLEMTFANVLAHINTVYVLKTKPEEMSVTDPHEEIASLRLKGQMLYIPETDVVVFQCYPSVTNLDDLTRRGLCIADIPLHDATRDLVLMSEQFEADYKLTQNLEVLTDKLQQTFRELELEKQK
How it was run: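 Ms β1(1–380) was expressed in E. coli Rosetta pLysS with 25 μM δ-aminolevulinic acid. It was purified by anion exchange, Ni-NTA (EDTA elution) and S200 gel filtration, where it ran as a monomer, then prepared in Ar-purged buffer with excess dithionite. CO from a saturated solution was titrated into a septum-capped 10 cm cuvette, the CO-bound Soret band was followed, and data were fit to a single-site saturation model.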

lysozyme = test: Fluorescence anisotropy of YC-1; format: binding; settings: 2 μM YC-1, 20 °C
sGC = settings: cited from earlier work
Bt sGC (full length) [8] = settings: read-out: Kd^YC-1′, +CO; measured in the presence of GTP; cited from earlier work
Ms sGC α1 PAS = molecular target: T6, Ms sGC α1 PAS (Manduca sexta, UniProt O77105); test: Fluorescence anisotropy of YC-1; format: binding
T6 sequence (O77105 279-404): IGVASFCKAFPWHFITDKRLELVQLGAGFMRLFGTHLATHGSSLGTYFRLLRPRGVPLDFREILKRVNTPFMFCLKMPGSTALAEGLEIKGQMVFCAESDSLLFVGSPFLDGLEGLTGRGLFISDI

Ms sGC β1 (1–380) = test: Soret band shift on YC-1 addition; format: binding, Manduca sexta; settings: CO-saturated protein
β1 PAS domain = test: Fluorescence anisotropy of YC-1; format: binding, Manduca sexta; settings: 2 μM YC-1, 20 °C; likely non-specific

SMILES: Nc1nc(-c2nn(Cc3ccccc3F)c3ncccc23)ncc1C1CC1 [BAY 41–2272]
- EC50 [1]: 0.3 µM
- Effect of α1 H-NOX removal on stimulator binding (Ms sGC-NT21 vs Ms sGC-NT13) (Ms sGC-NT): ~ 9 fold
- Kd (Ms sGC-NT21-CO): 0.09 ± 0.02 µM
- Solubility in aqueous buffer (Aqueous solubility): poor solubility
- Kd (Ms sGC-NT13-CO): 0.08 ± 0.01 µM
- Kd (Ms sGC-NT21 [2]): 0.03 ± 0.01 µM
- Kint (CO) cooperativity factor (Ms sGC-NT21 [2]): 58 ± 7
- Kd^CO/Kd^CO′ cooperativity factor (Ms sGC-NT21 [3]): 31 ± 5
- Kd (Ms sGC-NT13 [4]; Kd^BAY, −NO/CO, estimated assuming linked equilibria: (Kd^CO/Kd^CO′) Kd^BAY′): 17 ± 3 µM
- Kd^CO/Kd^CO′ cooperativity factor (Ms sGC-NT13 [5]): 212 ± 23

SMILES: [C-]#[O+] [CO]
- Kd (Ms sGC-NT2; ref 33): 77 ± 7 µM
- Kd (Ms sGC-NT2; ref 43): 90 ± 9 µM
- Kd [6]: 50 to 100 µM and 50 to 90 µM
- Kd (Hs sGC (full length)): 260 µM
- Kd (Bt sGC (full length) [7]; ref 51): 127 µM
- Kd (Bt sGC (full length) [7]; ref 76): 97 µM
- Kd (Ms sGC-NT21 [3]; read-out: Kd^CO, no stimulator, 10 cm cuvette, 0.1 μM protein): 2.2 ± 0.2 µM
- Fold tighter CO binding than Ms sGC proteins containing the α1 H-NOX domain (Ms sGC-NT21 [3]; removal of the α1 H-NOX domain): 20–40 fold and 24 fold
- Fold less tight CO binding than Ms sGC β1(1–380) (Bt sGC β1(1–197)): ~ 8 fold
- Kd (Bt sGC β1(1–197); read-out: Kd^CO, no stimulator, 1 cm cuvette, 0.5 μM protein): 1.6 ± 0.2 µM
- Kd (Ms sGC-NT19): 50 ± 3 µM
- Kd (Bt sGC β1(1–359)): 15 ± 4 µM
- Kd (Ms sGC β1(1–380); absence of the alpha chain): ~0.2 µM
- Kd (Ms sGC β1(1–380); no stimulator, 10 cm cuvette, 0.1 μM protein): ~0.2 µM and 0.2 µM
- Fold enhancement of CO binding on complete removal of the α1 chain (Ms sGC β1(1–380); vs heterodimeric Ms sGC): 265 fold
- Kd (Ms sGC-NT13 [5]; read-out: Kd^CO, no stimulator, 1 μM protein): 53 ± 4 µM

SMILES: OCc1ccc(-c2nn(Cc3ccccc3)c3ccccc23)o1 [YC-1]
- Binding of YC-1 by fluorescence anisotropy (lysozyme): not for lysozyme
- Kd (Ms sGC-NT; Kd, CO complexes (presence of CO), over constructs, Ms sGC-NT13 and Ms sGC-NT21): 0.6 to 1.1 µM and ~1 µM
- Effect of α1 H-NOX removal on stimulator binding (Ms sGC-NT21 vs Ms sGC-NT13) (Ms sGC-NT): ~ 2 fold
- Kd (Ms sGC-NT21-CO): 0.6 ± 0.1 µM
- Stimulation of sGC (sGC; in the absence of NO): two- to four-fold
- Activation of sGC (sGC; synergistically with CO or NO): several hundred fold
- Solubility in aqueous buffer (Aqueous solubility): poor solubility
- Kd (Ms sGC-NT13-CO): 0.8 ± 0.1 µM
- Kd (Bt sGC (full length) [8]): ~8 µM
- Kd (Ms sGC α1 PAS): > 100 µM
- Kint (CO) cooperativity factor (Ms sGC-NT21 [2]): 14 and 13.8 ± 0.3
- Shift in Soret band maxima upon YC-1 binding (Ms sGC β1 (1–380)): not observed
- Tightening of the CO dissociation constant upon YC-1 binding (Ms sGC-NT21 [3]; 50 μM YC-1): 10 fold
- Kd^CO/Kd^CO′ cooperativity factor (Ms sGC-NT21 [3]): 11 ± 1
- Kint (CO) cooperativity factor (Ms sGC-NT13 [4]; from global fitting): 19 and 19 ± 2
- Kint, cooperativity in CO binding (Ms sGC β1(1–380); any of the constructs missing the α1 chain): ~ 1
- Binding of YC-1 by fluorescence anisotropy (β1 PAS domain): weak signal
- Kd^CO/Kd^CO′ cooperativity factor (Ms sGC-NT13 [5]): 19 ± 3
